Values after ≈ are worked out from the molar mass of the structure shown. Each block holds one molecule with its values, some of them ahead of it.
Legend:
Staphylococcus aureus [1] = experiment: Antibacterial activity against Staphylococcus aureus ATCC 25923 after 18 hrs; assay type: functional; conditions: ATCC 25923, 18 h
How it was run: (§1)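 Twofold serial dilutions in Tryptic Soy Broth, 0.1 to 80 µg/mL; stocks in DMSO/TSB 1:10 v/v. Inoculum adjusted to 0.5 McFarland, then diluted in sterile saline and TSB. Incubated 35 °C for 18 h. MIC taken as the lowest concentration with no visible growth. Triplicate.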

Staphylococcus aureus [2] = experiment: Antibacterial activity against multidrug-resistant Staphylococcus aureus 3SP/R33 after 18 hrs; assay type: functional; conditions: 3SP/R33, 18 h
How it was run: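 Twofold serial dilutions in Tryptic Soy Broth, 0.1 to 80 µg/mL. Stocks prepared in DMSO/TSB 1:10 v/v. Inoculum was adjusted to 0.5 McFarland, then diluted in sterile saline and TSB. Plates were incubated at 35 °C for 18 h. MIC taken as the lowest concentration with no visible growth. Readings at 24 and 48 h served as sterility control. Run in triplicate.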

Staphylococcus aureus [3] = experiment: Antibacterial activity against vancomycin-intermediate Staphylococcus aureus VISA3 after 18 hrs; assay type: functional; conditions: VISA3, 18 h; how it was run: as §1
Trypanosoma cruzi = experiment: Antitrypanosomal activity against epimastigote form of Trypanosoma cruzi Y after 5 days by spectrophotometer analysis; assay type: functional, organism-based; conditions: 120 h
How it was run: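 Stationary-phase epimastigotes from a 10-day, 28 °C culture were set at 2.0 × 10^6 parasites/mL in LIT medium. Compounds in DMSO were diluted into LIT at 1.25–40.0 µM and incubated 5 days at 28 °C. A580 on days 0 and 5 gave % growth inhibition against untreated cultures. IC50 came from dose–response curves (≥4 concentrations). Triplicate; benznidazole reference.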

Candida albicans = experiment: Antifungal activity against Candida albicans ATCC 537Y after 48 hrs by serial dilution method; assay type: functional
How it was run: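 Broth microdilution following CLSI M27-A2, adapted for higher sensitivity. Stocks made in RPMI 1640 with 20% DMSO. Serial dilutions inoculated with C. albicans in RPMI 1640 at 10^3–10^5 CFU/mL final, incubated 35 °C for 48 h. MIC is the lowest concentration giving prominent growth reduction. Wells above 5% v/v DMSO were discarded. Triplicate; fluconazole reference.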

SMILES: CC(=O)N1N=C(c2ccccc2)OC1c1ccc([N+](=O)[O-])s1 (stereo not given)
- MIC (Staphylococcus aureus [1]): 2.46 µg/mL (≈ 7.75 µM)
- MIC (Staphylococcus aureus [2]): 1.25 µg/mL (≈ 3.94 µM)
- MIC (Staphylococcus aureus [3]): 0.63 µg/mL (≈ 1.99 µM)
- IC50 (Trypanosoma cruzi): 10.2 µM

SMILES: CC(=O)N1N=C(c2ccc(Cl)cc2)OC1c1ccc([N+](=O)[O-])s1 (stereo not given)
- MIC (Staphylococcus aureus [1]): 1.97 µg/mL (≈ 5.6 µM)
- MIC (Staphylococcus aureus [2]): 1.25 µg/mL (≈ 3.55 µM)
- MIC (Staphylococcus aureus [3]): 2.5 µg/mL (≈ 7.11 µM)
- IC50 (Trypanosoma cruzi): 10.8 µM
- MIC (Candida albicans): 4.25 µg/mL (≈ 12.1 µM)

SMILES: CC(=O)N1N=C(c2ccc(Br)cc2)OC1c1ccc([N+](=O)[O-])s1 (stereo not given)
- MIC (Staphylococcus aureus [1]): 2.66 µg/mL (≈ 6.71 µM)
- MIC (Staphylococcus aureus [2]): 1.25 µg/mL (≈ 3.15 µM)
- MIC (Staphylococcus aureus [3]): 2.5 µg/mL (≈ 6.31 µM)
- IC50 (Trypanosoma cruzi): 10.2 µM

SMILES: CC(=O)N1N=C(c2ccc(I)cc2)OC1c1ccc([N+](=O)[O-])s1 (stereo not given)
- MIC (Staphylococcus aureus [1]): 2.87 µg/mL (≈ 6.48 µM)
- MIC (Staphylococcus aureus [2]): 1.25 µg/mL (≈ 2.82 µM)
- MIC (Staphylococcus aureus [3]): 2.5 µg/mL (≈ 5.64 µM)
- IC50 (Trypanosoma cruzi): 12.1 µM

SMILES: CC(=O)N1N=C(c2ccc(C(F)(F)F)cc2)OC1c1ccc([N+](=O)[O-])s1 (stereo not given)
- MIC (Staphylococcus aureus [1]): 2.62 µg/mL (≈ 6.8 µM)
- MIC (Staphylococcus aureus [2]): 1.25 µg/mL (≈ 3.24 µM)
- MIC (Staphylococcus aureus [3]): 2.5 µg/mL (≈ 6.49 µM)
- IC50 (Trypanosoma cruzi): 14.2 µM
- MIC (Candida albicans): 7.2 µg/mL (≈ 18.7 µM)

SMILES: CC(=O)N1N=C(c2ccc(C)cc2)OC1c1ccc([N+](=O)[O-])s1 (stereo not given)
- MIC (Staphylococcus aureus [1]): 2.62 µg/mL (≈ 7.91 µM)
- MIC (Staphylococcus aureus [2]): 1.25 µg/mL (≈ 3.77 µM)
- MIC (Staphylococcus aureus [3]): 2.5 µg/mL (≈ 7.54 µM)
- IC50 (Trypanosoma cruzi): 11.5 µM
- MIC (Candida albicans): 2.95 µg/mL (≈ 8.9 µM)

SMILES: CCc1ccc(C2=NN(C(C)=O)C(c3ccc([N+](=O)[O-])s3)O2)cc1 (stereo not given)
- MIC (Staphylococcus aureus [1]): 2.69 µg/mL (≈ 7.79 µM)
- MIC (Staphylococcus aureus [2]): 1.25 µg/mL (≈ 3.62 µM)
- MIC (Staphylococcus aureus [3]): 2.5 µg/mL (≈ 7.24 µM)
- IC50 (Trypanosoma cruzi): 10.7 µM

SMILES: CCCc1ccc(C2=NN(C(C)=O)C(c3ccc([N+](=O)[O-])s3)O2)cc1 (stereo not given)
- MIC (Staphylococcus aureus [1]): 3.28 µg/mL (≈ 9.13 µM)
- MIC (Staphylococcus aureus [2]): 1.25 µg/mL (≈ 3.48 µM)
- MIC (Staphylococcus aureus [3]): 1.25 µg/mL (≈ 3.48 µM)
- IC50 (Trypanosoma cruzi): 9.9 µM

SMILES: COc1ccc(C2=NN(C(C)=O)C(c3ccc([N+](=O)[O-])s3)O2)cc1 (stereo not given)
- MIC (Staphylococcus aureus [1]): 2.23 µg/mL (≈ 6.42 µM)
- MIC (Staphylococcus aureus [2]): 1.25 µg/mL (≈ 3.6 µM)
- MIC (Staphylococcus aureus [3]): 0.63 µg/mL (≈ 1.81 µM)
- IC50 (Trypanosoma cruzi): 10.7 µM

SMILES: CCOc1ccc(C2=NN(C(C)=O)C(c3ccc([N+](=O)[O-])s3)O2)cc1 (stereo not given)
- MIC (Staphylococcus aureus [1]): 2.36 µg/mL (≈ 6.53 µM)
- MIC (Staphylococcus aureus [2]): 1.25 µg/mL (≈ 3.46 µM)
- MIC (Staphylococcus aureus [3]): 2.5 µg/mL (≈ 6.92 µM)
- IC50 (Trypanosoma cruzi): 26.6 µM
- MIC (Candida albicans): 5.83 µg/mL (≈ 16.1 µM)

SMILES: CCCOc1ccc(C2=NN(C(C)=O)C(c3ccc([N+](=O)[O-])s3)O2)cc1 (stereo not given)
- MIC (Staphylococcus aureus [1]): 3.28 µg/mL (≈ 8.74 µM)
- MIC (Staphylococcus aureus [2]): 2.5 µg/mL (≈ 6.66 µM)
- MIC (Staphylococcus aureus [3]): 2.5 µg/mL (≈ 6.66 µM)
- IC50 (Trypanosoma cruzi): 12.2 µM

SMILES: CCCCOc1ccc(C2=NN(C(C)=O)C(c3ccc([N+](=O)[O-])s3)O2)cc1 (stereo not given)
- MIC (Staphylococcus aureus [1]): 1.25 µg/mL (≈ 3.21 µM)
- MIC (Staphylococcus aureus [2]): 1.25 µg/mL (≈ 3.21 µM)
- MIC (Staphylococcus aureus [3]): 5 µg/mL (≈ 12.8 µM)
- IC50 (Trypanosoma cruzi): 11.5 µM
- MIC (Candida albicans): 6.78 µg/mL (≈ 17.4 µM)

SMILES: CC(=O)N1N=C(c2ccc([N+](=O)[O-])cc2)OC1c1ccc([N+](=O)[O-])s1 (stereo not given)
- MIC (Staphylococcus aureus [1]): 2.39 µg/mL (≈ 6.6 µM)
- MIC (Staphylococcus aureus [2]): 2.5 µg/mL (≈ 6.9 µM)
- MIC (Staphylococcus aureus [3]): 1.25 µg/mL (≈ 3.45 µM)
- IC50 (Trypanosoma cruzi): 9.85 µM

SMILES: CC(=O)N1N=C(c2ccc(C#N)cc2)OC1c1ccc([N+](=O)[O-])s1 (stereo not given)
- MIC (Staphylococcus aureus [1]): 2.66 µg/mL (≈ 7.77 µM)
- MIC (Staphylococcus aureus [2]): 1.25 µg/mL (≈ 3.65 µM)
- MIC (Staphylococcus aureus [3]): 0.63 µg/mL (≈ 1.84 µM)
- IC50 (Trypanosoma cruzi): 8.19 µM

SMILES: COC(=O)c1ccc(C2=NN(C(C)=O)C(c3ccc([N+](=O)[O-])s3)O2)cc1 (stereo not given)
- MIC (Staphylococcus aureus [1]): 2.95 µg/mL (≈ 7.86 µM)
- MIC (Staphylococcus aureus [2]): 1.25 µg/mL (≈ 3.33 µM)
- MIC (Staphylococcus aureus [3]): 0.63 µg/mL (≈ 1.68 µM)
- IC50 (Trypanosoma cruzi): 7.91 µM

- MIC (Staphylococcus aureus [1]): 0.1 µg/mL (≈ 0.286 µM)
SMILES: CC1(C)S[C@@H]2[C@H](NC(=O)[C@H](N)c3ccccc3)C(=O)N2[C@H]1C(=O)O [AMPICILLIN]

- IC50 (Trypanosoma cruzi): 20.8 µM
SMILES: O=C(Cn1ccnc1[N+](=O)[O-])NCc1ccccc1 [BENZNIDAZOLE]

- MIC (Staphylococcus aureus [1]): 5.9 µg/mL (≈ 21.4 µM)
- MIC (Staphylococcus aureus [3]): 5 µg/mL (≈ 18.2 µM)
- IC50 (Trypanosoma cruzi): 120 µM
SMILES: O=C(N/N=C/c1ccc([N+](=O)[O-])o1)c1ccc(O)cc1 [NIFUROXAZIDE]
